Results on 12 compounds are retold here after ChEMBL document CHEMBL1926588, “Sulfur and selenium derivatives of quinazoline and pyrido[2,3-d]pyrimidine: synthesis and study of their potential cytotoxic activity in vitro” (Eur J Med Chem, 2012).

In data set [1] the test system is CCRF-CEM. As to the kind of experiment: Cytotoxicity against human CCRF-CEM cells after 72 hrs by MTT assay. The conditions noted are these: for CC50: read-out: LC50 (the source's name). It is filed as functional. The essentials: (§1)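 MTT read-out after 72 h exposure at 37 °C in humidified 5% CO2, with five concentrations between 0.01 and 100. GI50 is 50% growth reduction versus untreated controls, TGI is complete growth inhibition, and LC50 is the concentration killing 50% of cells. Minimum three independent experiments.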
Background: Tetrazolium dyes change colour on reduction, which living cells bring about.

In data set [2] the test system is HT-29. Briefly: Cytotoxicity against human HT-29 cells after 72 hrs by MTT assay. It is filed as functional. The conditions noted are these: HT-29, 72 h; for CC50: read-out: LC50 (the source's name). The essentials:
as §1

Data set [3] can be described thus: Cytotoxicity against human HTB-54 cells after 72 hrs by MTT assay. It is filed as functional. The settings on record: HTB-54, 72 h; for CC50: read-out: LC50 (the source's name). The procedure, abridged:
as §1

In data set [4] the test system is MCF7. As to the kind of experiment: Cytotoxicity against human MCF7 cells after 72 hrs by MTT assay. The format is functional. The conditions noted are these: MCF7, 72 h. The procedure, abridged: as §1
Data set [5] can be described thus: Cytotoxicity against human 184B5 cells after 72 hrs by MTT assay. The format is cell-based. The settings on record: for GI50 at 72 h: 184B5 cells; for LC50 / TGI: 184b5, 72 h. The procedure, abridged: as §1
A short description of data set [6]: Cytotoxicity against human BEAS2B cells after 72 hrs by MTT assay. The settings on record: for GI50 at 72 h: BEAS2B cells; for LC50 / TGI: beas-2b, 72 h. It is filed as cell-based, BEAS-2B. The procedure, abridged: as §1

Consider `COc1ccc(CNc2nc([SeH])nc3ccccc23)cc1`, for which the GI50 was more than 100 µM in data set [1], 71.6 µM in data set [2], 7.11 µM in data set [3] and 42.7 µM in data set [4]. In addition, the concentration for total growth inhibition (TGI) was more than 100 µM in data set [1]; more than 100 µM in data set [2]; 60.9 µM in data set [3]; 94 µM in data set [4]; more than 100 µM in data set [5]; more than 100 µM in data set [6]. The CC50 in data set [1], in data set [2] and in data set [3] was more than 100 µM each time. Besides, the LC50 in data set [4], in data set [5] and in data set [6] was more than 100 µM in each case. Further, the GI50 at 72 h was 71.2 µM in data set [5] and 37.4 µM in data set [6].
For the compound `CSc1nc(NCc2ccccc2)c2ccccc2n1`, the 50% growth inhibitory concentration (GI50) in data set [1] was found to be 87.9 µM; in data set [2] it was 36.5 µM; in data set [3], 37.9 µM; in data set [4] it was 41.5 µM. The concentration for total growth inhibition (TGI) in data set [1] is more than 100 µM; in data set [2], more than 100 µM; in data set [3], 82.3 µM; in data set [4], 82.8 µM; in data set [5], more than 100 µM; in data set [6] it was 88.24 µM. Moreover, the CC50 in data set [1], in data set [2] and in data set [3] was more than 100 µM each time. The 50% lethal concentration (LC50) in data set [4], in data set [5] and in data set [6] was more than 100 µM throughout. The concentration for 50% growth inhibition (GI50) at 72 h came to 28.9 µM in data set [5] and 38.9 µM in data set [6].
Regarding `CCCCCSc1nc(NCc2ccc([Se]C)cc2)c2ccccc2n1`, the 50% growth inhibitory concentration (GI50) in data set [1] is more than 100 µM; in data set [2] it was 14.4 µM; in data set [3], 19.8 µM; in data set [4], 13 µM. The concentration for total growth inhibition (TGI) in data set [1] was more than 100 µM; in data set [2], more than 100 µM; in data set [3], 50 µM; in data set [4], 75.2 µM; in data set [5], more than 100 µM; in data set [6], more than 100 µM. In addition, the CC50 in data set [1] was more than 100 µM; in data set [2], more than 100 µM; in data set [3], 80.2 µM. Moreover, the median lethal concentration (LC50) in data set [4], in data set [5] and in data set [6] was more than 100 µM throughout. Also, the concentration for 50% growth inhibition (GI50) at 72 h in data set [5] was determined as 73 µM; in data set [6] it was 31.2 µM.
As for `CSc1ccc(CNc2nc([Se]C)nc3ccccc23)cc1`, the GI50 in data set [1] stood at 48.7 µM; in data set [2], 72.7 µM; in data set [3], 37.9 µM; in data set [4] it was 54.1 µM. Moreover, the concentration for total growth inhibition (TGI) in data set [1] was 86.9 µM; in data set [2], more than 100 µM; in data set [3], 72.4 µM; in data set [4], more than 100 µM; in data set [5] it was more than 100 µM; in data set [6], 78.54 µM. Further, the CC50 in data set [1], in data set [2] and in data set [3] was more than 100 µM throughout. Moreover, the median lethal concentration (LC50) in data set [4], in data set [5] and in data set [6] was more than 100 µM each time. Also, the 50% growth inhibitory concentration (GI50) at 72 h in data set [5] stood at 37.1 µM; in data set [6], 35.9 µM.
As to `CSc1nc(NCCc2ccccc2)c2ccccc2n1`, the GI50 is 32.9 µM in data set [1], 29.2 µM in data set [2], 50.6 µM in data set [3] and 80.3 µM in data set [4]. In addition, the concentration for total growth inhibition (TGI) in data set [1] is 72.8 µM; in data set [2], 87.4 µM; in data set [3] it was more than 100 µM; in data set [4], more than 100 µM; in data set [5], 46.88 µM; in data set [6], 94.8 µM. Moreover, the CC50 in data set [1], in data set [2] and in data set [3] was more than 100 µM throughout. The figures for the LC50 in data set [4], in data set [5] and in data set [6] were more than 100 µM, 88.58 µM and more than 100 µM, respectively. Also, the values for the GI50 at 72 h in data set [5] and in data set [6] were 8.3 µM and 41.9 µM, respectively.
For `CCCCC[Se]c1nc([Se]CCCCC)c2ccccc2n1`, the GI50 in data set [1] was 65.7 µM; in data set [2], more than 100 µM; in data set [3], more than 100 µM; in data set [4], 38.4 µM. Besides, the total growth inhibition concentration (TGI) in data set [1] was more than 100 µM; in data set [2] it was more than 100 µM; in data set [3] it was more than 100 µM; in data set [4], 95.1 µM; in data set [5] it was more than 100 µM; in data set [6] it was more than 100 µM. The CC50 in data set [1], in data set [2] and in data set [3] was more than 100 µM throughout. In addition, the median lethal concentration (LC50) in data set [4], in data set [5] and in data set [6] was more than 100 µM each time. Also, the GI50 at 72 h is 71.3 µM in data set [5] and more than 100 µM in data set [6].
Turning to `Sc1nc(NCc2ccccc2)c2ccccc2n1`, the GI50 came out at 82.4 µM in data set [1], 10.1 µM in data set [2], 15.2 µM in data set [3] and 27.2 µM in data set [4]. Moreover, the TGI is more than 100 µM in data set [1]; 63.5 µM in data set [2]; more than 100 µM in data set [3]; more than 100 µM in data set [4]; more than 100 µM in data set [5]; more than 100 µM in data set [6]. The CC50 in data set [1], in data set [2] and in data set [3] was more than 100 µM in each case. Besides, the LC50 in data set [4], in data set [5] and in data set [6] was more than 100 µM throughout. For the same compound, the 50% growth inhibitory concentration (GI50) at 72 h in data set [5] stood at 49.6 µM; in data set [6], 66.3 µM.
For the compound `COc1ccc(CNc2nc([Se]C)nc3ccccc23)cc1`, the concentration for 50% growth inhibition (GI50) is more than 100 µM in data set [1], 73.6 µM in data set [2], 33 µM in data set [3] and 42.2 µM in data set [4]. In addition, the TGI in data set [1] was more than 100 µM; in data set [2], more than 100 µM; in data set [3], more than 100 µM; in data set [4], 98.6 µM; in data set [5] it was more than 100 µM; in data set [6], more than 100 µM. Further, the CC50 in data set [1], in data set [2] and in data set [3] was more than 100 µM in each case. Also, the median lethal concentration (LC50) in data set [4], in data set [5] and in data set [6] was more than 100 µM each time. The GI50 at 72 h in data set [5] is 75.6 µM; in data set [6], more than 100 µM.
Turning to `[Se]=C=NCc1ccccc1` [BENZYLISOSELENOCYANATE], the GI50 in data set [1] was 28.7 µM; in data set [2] it was 21 µM; in data set [3] it was 5.98 µM; in data set [4] it was 27.9 µM. The total growth inhibition concentration (TGI) in data set [1] was determined as 57.7 µM; in data set [2], 44.5 µM; in data set [3], 33.4 µM; in data set [4], 61.7 µM; in data set [5], 45.15 µM; in data set [6], 32.75 µM. Further, the CC50 in data set [1] was 86.7 µM; in data set [2], 68.1 µM; in data set [3], 66.1 µM. In addition, the 50% lethal concentration (LC50) in data set [4] is 95.5 µM; in data set [5] it was 74.86 µM; in data set [6], 69.59 µM. The GI50 at 72 h in data set [5] was 15.5 µM; in data set [6], 4.1 µM.
As to `CSc1nc(NCCCc2ccccc2)c2ccccc2n1`, the 50% growth inhibitory concentration (GI50) in data set [1] amounted to 39.5 µM; in data set [2], 19.6 µM; in data set [3], 50.6 µM; in data set [4] it was 77.2 µM. Moreover, the concentration for total growth inhibition (TGI) in data set [1] was 87.8 µM; in data set [2], 89.5 µM; in data set [3], more than 100 µM; in data set [4], more than 100 µM; in data set [5] it was more than 100 µM; in data set [6] it was more than 100 µM. The CC50 in data set [1], in data set [2] and in data set [3] was more than 100 µM in each case. The LC50 in data set [4], in data set [5] and in data set [6] was more than 100 µM throughout. Also, the concentration for 50% growth inhibition (GI50) at 72 h in data set [5] was determined as 6.77 µM; in data set [6], 73.4 µM.
For `[SeH]c1nc(NCc2ccccc2)c2cccnc2n1`, the GI50 is 30.5 µM in data set [1], 6.35 µM in data set [2], more than 100 µM in data set [3] and 0.03 µM in data set [4]. Moreover, the total growth inhibition concentration (TGI) in data set [1] is 68.9 µM; in data set [2], 33.1 µM; in data set [3], more than 100 µM; in data set [4] it was more than 100 µM; in data set [5] it was 9.13 µM; in data set [6], more than 100 µM. Further, the CC50 in data set [1], in data set [2] and in data set [3] was more than 100 µM each time. Moreover, the LC50 in data set [4], in data set [5] and in data set [6] was more than 100 µM each time. Further, the concentration for 50% growth inhibition (GI50) at 72 h came out at 3.7 µM in data set [5] and 8.4 µM in data set [6].
For the compound `CCCCC[Se]c1nc([Se]CCCCC)c2cccnc2n1`, the concentration for 50% growth inhibition (GI50) in data set [1] is more than 100 µM; in data set [2], more than 100 µM; in data set [3] it was 15.2 µM; in data set [4], 40.8 µM. Besides, the TGI in data set [1] was more than 100 µM; in data set [2], more than 100 µM; in data set [3], 60.5 µM; in data set [4] it was 67.7 µM; in data set [5], more than 100 µM; in data set [6], more than 100 µM. Besides, the CC50 in data set [1], in data set [2] and in data set [3] was more than 100 µM each time. Besides, the LC50 in data set [4] was 94.6 µM; in data set [5], more than 100 µM; in data set [6], more than 100 µM. Besides, the results for the GI50 at 72 h in data set [5] and in data set [6] were 52.8 µM and more than 100 µM, respectively.

One may read the GI50 as the concentration giving 50% growth inhibition. As usually defined, the TGI is the concentration at which net growth stops. A low value points to greater sensitivity of the cells. In general, LC50 refers to the concentration that kills 50% of the test population. Read a low LC50 as greater toxicity.
